≈ marks a conversion by molar mass, not a printed value.
Assays:
[1] = test system: Escherichia coli; assay: Antibacterial activity against ESBL-producing Escherichia coli ATCC 35218 strains 15 1 to 3 assessed as reduction in bacterial growth incubated for 18 to 20 hrs by CLSI based microdilution method; format: functional; details: time 18-20 hrs
Procedure, shortened: (§1)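 CLSI broth microdilution. Compounds in DMSO (levofloxacin and meropenem in water), serial twofold dilutions in broth, 64 to 0.008 μg/mL. […] Results reported as MIC ranges across strains.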

[2] = Metabolic stability in rat liver microsome assessed as elimination half life at 0.1 uM in presence of NADPH incubated upto 60 mins by LC-MS/MS analysis; format: ADME; details: liver microsomes, read-out: beta t1/2
Procedure, shortened: (§2)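 Compound at 0.1 μM final, in 0.01% DMSO with 0.005% BSA. Incubated with rat or human liver microsomes at 0.33 mg/mL in 0.1 M Tris-HCl, pH 7.4, with 5 mM MgCl₂ and 1 mM NADPH, at 37 °C. Samples at 0, 7, 17, 30 and 60 min quenched with cold methanol and analysed by LC-MS/MS. Half-life, Cl_int and MF% derived as previously described.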

[3] = Metabolic stability in rat liver microsome assessed as metabolic bioavailability at 0.1 uM in presence of NADPH incubated upto 60 mins by LC-MS/MS analysis; format: ADME; details: liver microsomes; procedure, shortened: as §2
[4] = Metabolic stability in human liver microsome assessed as elimination half life at 0.1 uM in presence of NADPH incubated upto 60 mins by LC-MS/MS analysis; format: ADME; details: liver microsomes, read-out: beta t1/2; procedure, shortened: as §2
[5] = test system: Staphylococcus epidermidis; assay: Antibacterial activity against methicillin-sensitive Staphylococcus epidermidis strains 15 1 to 4 assessed as reduction in bacterial growth incubated for 18 to 20 hrs by CLSI based microdilution method; format: functional; details: time 18-20 hrs
Procedure, shortened: (§3)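 Broth microdilution per CLSI. Compounds dissolved in DMSO (levofloxacin and meropenem in water) as 64 μg/mL stock, then serial twofold dilutions in broth giving 64 to 0.008 μg/mL. […] Clinical isolates tested as several strains per group; racemic GP-1 served as positive control; values given as MIC ranges.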

[6] = test system: Pseudomonas aeruginosa; assay: Antibacterial activity against multidrug resistant Pseudomonas aeruginosa strains 15 1 to 3 assessed as reduction in bacterial growth incubated for 18 to 20 hrs by CLSI based microdilution method; format: functional; details: time 18-20 hrs; procedure, shortened: as §3
[7] = test system: Escherichia coli; assay: Antibacterial activity against Escherichia coli ATCC 35218 strains 15 1 to 3 assessed as reduction in bacterial growth incubated for 18 to 20 hrs by CLSI based microdilution method; format: functional; details: time 18-20 hrs; procedure, shortened: as §1
[8] = test system: Staphylococcus aureus; assay: Antibacterial activity against methicillin-sensitive Staphylococcus aureus strains 15 1 to 4 assessed as reduction in bacterial growth incubated for 18 to 20 hrs by CLSI based microdilution method; format: functional; details: time 18-20 hrs; procedure, shortened: as §3
[9] = Metabolic stability in human liver microsome assessed as metabolic bioavailability at 0.1 uM in presence of NADPH incubated upto 60 mins by LC-MS/MS analysis; format: ADME; details: liver microsomes; procedure, shortened: as §2
[10] = Metabolic stability in human liver microsome assessed as intrinsic clearance at 0.1 uM in presence of NADPH incubated upto 60 mins by LC-MS/MS analysis; format: ADME; details: microsomes, 1 h; procedure, shortened: as §2
[11] = Metabolic stability in rat liver microsome assessed as intrinsic clearance at 0.1 uM in presence of NADPH incubated upto 60 mins by LC-MS/MS analysis; format: ADME; details: microsomes, 1 h; procedure, shortened: as §2
[12] = test system: Staphylococcus epidermidis; assay: Antibacterial activity against methicillin-resistant Staphylococcus epidermidis strains 15 1 to 4 assessed as reduction in bacterial growth incubated for 18 to 20 hrs by CLSI based microdilution method; format: functional; details: time 18-20 hrs; procedure, shortened: as §3
[13] = test system: Staphylococcus aureus; assay: Antibacterial activity against methicillin-resistant Staphylococcus aureus strains 15 1 to 4 assessed as reduction in bacterial growth incubated for 18 to 20 hrs by CLSI based microdilution method; format: functional; details: time 18-20 hrs; procedure, shortened: as §3
[14] = test system: Escherichia coli; assay: Antibacterial activity against ESBL-producing multidrug resistant Escherichia coli assessed as reduction in bacterial growth incubated for 18 to 20 hrs by CLSI based microdilution method; format: functional; details: time 18-20 hrs; procedure, shortened: as §3
[15] = test system: Klebsiella pneumoniae; assay: Antibacterial activity agains wild type Klebsiella pneumoniae ATCC BAA-1705 assessed as reduction in bacterial growth incubated for 18 to 20 hrs by CLSI based microdilution method; format: functional; details: time 18-20 hrs; procedure, shortened: as §1
[16] = test system: Escherichia coli; assay: Antibacterial activity against multidrug resistant wild type Escherichia coli NCTC 13353 assessed as reduction in bacterial growth incubated for 18 to 20 hrs by CLSI based microdilution method; format: functional; details: time 18-20 hrs; procedure, shortened: as §3
[17] = test system: Pseudomonas aeruginosa; assay: Antibacterial activity against IMP4-producing multidrug resistant Pseudomonas aeruginosa assessed as reduction in bacterial growth incubated for 18 to 20 hrs by CLSI based microdilution method; format: functional; details: time 18-20 hrs; procedure, shortened: as §3
[18] = test system: Klebsiella pneumoniae; assay: Antibacterial activity against KPC2-producing multidrug resistant Klebsiella pneumoniae assessed as reduction in bacterial growth incubated for 18 to 20 hrs by CLSI based microdilution method; format: functional; details: time 18-20 hrs; procedure, shortened: as §3
[19] = test system: Acinetobacter baumannii; assay: Antibacterial activity agains OXA23-producing multidrug resistant Acinetobacter baumannii assessed as reduction in bacterial growth incubated for 18 to 20 hrs by CLSI based microdilution method; format: functional; details: time 18-20 hrs; procedure, shortened: as §3
[20] = test system: Pseudomonas aeruginosa; assay: Antibacterial activity against wild type Pseudomonas aeruginosa ATCC 27853 assessed as reduction in bacterial growth incubated for 18 to 20 hrs by CLSI based microdilution method; format: functional; details: time 18-20 hrs; procedure, shortened: as §1
[21] = test system: Klebsiella pneumoniae; assay: Antibacterial activity agains wild type Klebsiella pneumoniae ATCC BAA-2470 assessed as reduction in bacterial growth incubated for 18 to 20 hrs by CLSI based microdilution method; format: functional; details: time 18-20 hrs; procedure, shortened: as §3
[22] = test system: Acinetobacter baumannii; assay: Antibacterial activity against wild type Acinetobacter baumannii NCTC 13304 assessed as reduction in bacterial growth incubated for 18 to 20 hrs by CLSI based microdilution method; format: functional; details: time 18-20 hrs; procedure, shortened: as §3
[23] = test system: Escherichia coli; assay: Antibacterial activity against multidrug resistant wild type Escherichia coli ATCC BAA-2340 assessed as reduction in bacterial growth incubated for 18 to 20 hrs by CLSI based microdilution method; format: functional; details: time 18-20 hrs; procedure, shortened: as §3
[24] = target: hERG (KCNH2) potassium channel (Homo sapiens, UniProt Q12809); assay: Inhibition of hERG potassium channel assessed as maximum inhibition rate at 40 uM at -80 mV holding potential incubated for 120 seconds by whole cell-automated voltage clamp analysis assay relative to control; format: toxicity; details: time 120 sec
hERG (KCNH2) potassium channel, sequence (Q12809 whole entry): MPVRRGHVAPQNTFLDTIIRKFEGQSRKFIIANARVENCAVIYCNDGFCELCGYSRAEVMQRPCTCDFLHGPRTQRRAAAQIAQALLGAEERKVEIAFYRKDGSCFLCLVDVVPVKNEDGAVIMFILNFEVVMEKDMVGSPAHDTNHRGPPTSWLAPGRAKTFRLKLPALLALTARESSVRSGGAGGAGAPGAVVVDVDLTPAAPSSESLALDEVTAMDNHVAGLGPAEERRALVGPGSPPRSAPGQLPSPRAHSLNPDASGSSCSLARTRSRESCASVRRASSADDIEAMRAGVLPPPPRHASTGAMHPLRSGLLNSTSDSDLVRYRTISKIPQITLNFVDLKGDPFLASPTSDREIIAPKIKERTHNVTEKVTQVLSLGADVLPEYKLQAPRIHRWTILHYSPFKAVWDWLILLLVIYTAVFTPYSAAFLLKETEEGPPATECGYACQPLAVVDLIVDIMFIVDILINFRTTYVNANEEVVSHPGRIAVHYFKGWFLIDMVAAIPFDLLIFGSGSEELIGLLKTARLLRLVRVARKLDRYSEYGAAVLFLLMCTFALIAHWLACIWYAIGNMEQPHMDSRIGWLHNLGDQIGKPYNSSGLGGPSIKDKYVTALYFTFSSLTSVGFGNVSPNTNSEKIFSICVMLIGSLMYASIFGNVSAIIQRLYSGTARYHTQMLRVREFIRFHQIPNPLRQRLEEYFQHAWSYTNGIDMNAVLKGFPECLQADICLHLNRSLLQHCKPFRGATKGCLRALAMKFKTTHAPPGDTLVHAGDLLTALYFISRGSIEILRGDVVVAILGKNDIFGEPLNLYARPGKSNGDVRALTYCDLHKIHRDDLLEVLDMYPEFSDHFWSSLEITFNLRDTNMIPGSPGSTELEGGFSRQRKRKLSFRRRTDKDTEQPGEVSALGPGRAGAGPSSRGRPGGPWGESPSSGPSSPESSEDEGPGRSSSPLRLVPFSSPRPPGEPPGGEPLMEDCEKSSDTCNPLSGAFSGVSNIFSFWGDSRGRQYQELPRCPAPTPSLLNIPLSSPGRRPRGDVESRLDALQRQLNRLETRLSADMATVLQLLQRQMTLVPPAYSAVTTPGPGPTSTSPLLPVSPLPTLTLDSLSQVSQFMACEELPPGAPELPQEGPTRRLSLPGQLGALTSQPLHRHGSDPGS
Procedure, shortened: (§4)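 Automated whole-cell patch clamp, holding potential −80 mV. Voltage protocol applied every 20 s. Baseline set with external solution containing 0.1% DMSO and stabilised 3 min. Compound applied until steady state, at least 3 min, then washout. Maximum tested concentration 40 μM, or 3 μM for cisapride as positive control.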

[25] = target: Voltage-gated inwardly rectifying potassium channel KCNH2 (Homo sapiens, UniProt Q12809); assay: Inhibition of hERG potassium channel assessed as […] at -80 mV holding potential incubated for 120 seconds by whole cell-automated voltage clamp analysis assay; format: toxicity; procedure, shortened: as §4
Voltage-gated inwardly rectifying potassium channel KCNH2, sequence (Q12809 whole entry): as above

| SMILES | MIC [1] [µg/mL] | half-life at 0.1 µM [2] [min] | Fh at 1 h, 0.1 µM [3] [%] | half-life at 0.1 µM [4] [min] | MIC [5] [µg/mL] | MIC [6] [µg/mL] | MIC [7] [µg/mL] | MIC [8] [µg/mL] | Fh at 1 h, 0.1 µM [9] [%] | CLH [10] [mL/min/g] | CLH [11] [mL/min/g] | MIC [12] [µg/mL] | MIC [13] [µg/mL] | MIC [14] [µg/mL] | MIC [15] [µg/mL] | MIC [16] [µg/mL] | MIC [17] [µg/mL] | MIC [18] [µg/mL] | MIC [19] [µg/mL] | MIC [20] [µg/mL] | other results |
| --- | --- | --- | --- | --- | --- | --- | --- | --- | --- | --- | --- | --- | --- | --- | --- | --- | --- | --- | --- | --- | --- |
| CCC(CO)=C1CN(c2nc(Oc3cnc(C)nc3)nc3[nH]c4c(NC)cc(F)cc4c23)C1 | 0.25 (≈ 0.556 µM) | 45.6 | 14.8 | 76 | < 0.008 | ≥ 64 | 0.25 (≈ 0.556 µM) | < 0.008 | 27.6 | 51.4 | 256.1 | – | – | – | – | – | – | – | – | – | – |
| CNc1cc(F)cc2c1[nH]c1nc(Oc3cnc(C)nc3)nc(N3CCC(=CCN)CC3)c12 | 8 (≈ 17.8 µM) | – | – | – | 0.25 (≈ 0.557 µM) | ≥ 16 | > 2 | 1 (≈ 2.23 µM) | – | – | – | 0.25 (≈ 0.557 µM) | 0.5 (≈ 1.11 µM) | – | – | – | – | – | – | – | – |
| [2H]C([2H])([2H])Nc1cc(F)cc2c1[nH]c1nc(Oc3cnc(C)nc3)nc(N3CC(=C(CC)CN)C3)c12 | – | 32.9 | 41 | 105 | – | – | – | – | 49.6 | 20 | 63.9 | – | – | 0.5 (≈ 1.11 µM) | 4 (≈ 8.86 µM) | 0.125 (≈ 0.277 µM) | 4 (≈ 8.86 µM) | 1 (≈ 2.21 µM) | 0.25 (≈ 0.554 µM) | 2 (≈ 4.43 µM) | MIC [21]: 2 µg/mL (≈ 4.43 µM); MIC [22]: 0.25 µg/mL (≈ 0.554 µM); MIC [23]: 0.25 µg/mL (≈ 0.554 µM) |
| CCC(CN)=C1CN(c2nc(C#N)nc3[nH]c4c(NC)cc(F)cc4c23)C1 | 0.5 (≈ 1.37 µM) | – | – | – | 0.25 (≈ 0.684 µM) | 16 (≈ 43.8 µM) | 0.25 (≈ 0.684 µM) | 2 (≈ 5.47 µM) | – | – | – | 0.5 (≈ 1.37 µM) | 2 (≈ 5.47 µM) | – | – | – | – | – | – | – | – |
| CCC(CN)=C1CN(c2nc(Oc3cnc(CO)nc3)nc3[nH]c4c(NC)cc(F)cc4c23)C1 | 0.5 (≈ 1.08 µM) | 11.9 | 20.1 | 57.8 | < 0.008 | > 4 | 0.25 (≈ 0.538 µM) | < 0.008 | 35 | 36.3 | 176.4 | – | – | 1 (≈ 2.15 µM) | 8 (≈ 17.2 µM) | 0.5 (≈ 1.08 µM) | > 8 | 4 (≈ 8.61 µM) | 1 (≈ 2.15 µM) | 4 (≈ 8.61 µM) | inhibition at 2 min, 40 µM [24]: 30.9%; MIC [21]: 2 µg/mL (≈ 4.31 µM); MIC [22]: 1 µg/mL (≈ 2.15 µM); MIC [23]: 1 µg/mL (≈ 2.15 µM); IC50 [25]: > 40 µM |
| CCC(CN)=C1CN(c2nc(N)nc3[nH]c4c(NC)cc(F)cc4c23)C1 | 4 (≈ 11.3 µM) | – | – | – | 2 (≈ 5.63 µM) | ≥ 16 | 2 (≈ 5.63 µM) | > 4 | – | – | – | 4 (≈ 11.3 µM) | 4 (≈ 11.3 µM) | – | – | – | – | – | – | – | – |
